Hits are enriched below; roughly 2.3% of the tested compounds scored in any of these assays.
TRPC4 agonist: TRPC4 (mouse) channel activation | Q9QUQ5 | hit rate 0.49% among 310,000 | HEK293 TRPC4beta/mu-opioid, Fluo4 calcium fluorescence; stronger effect = higher value | B-score at 10 µM;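 active means B-score above 5 SD of library B-scores, and initial fluorescence ratio not above library mean plus 5 SD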;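 further: positive B-score marks a calcium rise read as TRPC4 activation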
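Material: HEK293 stable line with TRPC4beta plus mu-opioid receptor; technique: Fluo4 calcium-sensitive dye fluorescence, kinetic, 1 Hz baseline; timing: Fluo4 dye loading 45 min at room temperature, 110 s recording; controls: assay buffer as low control, maximal DAMGO as high control; read-out: integrated baseline-normalised fluorescence ratio, converted to per-well B score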
TRPC4 inh: inhibitors of mouse TRPC4 channel; Q9QUQ5; HEK293 TRPC4beta/mu-opioid, DAMGO-evoked Fluo4 calcium flux; stronger effect = lower value; B-score at 10 µM; hit rate 0.39% among 300,000; AID 2247;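 active means B-score over 3 SD under the library average, no early fluorescence shift, positive overall ratio signal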
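Test system – stable TRPC4beta/mu-opioid receptor HEK293 cells · Probe or stimulus – DAMGO, a submaximal dose followed by a maximal one · Dosing – one concentration per compound · Signal – Fluo4 calcium fluorescence by kinetic imaging, 5 s 1 Hz baseline · Evaluation – per-well B score of integrated baseline-normalized Fluo4 ratio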
TRPC6 act: mouse TRPC6 channel activation; Q61143; HEK293-TRPC6 membrane potential dye fluorescence; stronger effect = higher value; hit rate 0.13% among 310,000; B-score at 10 µM;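 active means B-score of the integrated fluorescence ratio above library mean plus 3 SD, and starting fluorescence ratio within library mean plus 5 SD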;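 further: higher score means more depolarization so channel activation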
Target sequence (Q61143 whole entry, looked up): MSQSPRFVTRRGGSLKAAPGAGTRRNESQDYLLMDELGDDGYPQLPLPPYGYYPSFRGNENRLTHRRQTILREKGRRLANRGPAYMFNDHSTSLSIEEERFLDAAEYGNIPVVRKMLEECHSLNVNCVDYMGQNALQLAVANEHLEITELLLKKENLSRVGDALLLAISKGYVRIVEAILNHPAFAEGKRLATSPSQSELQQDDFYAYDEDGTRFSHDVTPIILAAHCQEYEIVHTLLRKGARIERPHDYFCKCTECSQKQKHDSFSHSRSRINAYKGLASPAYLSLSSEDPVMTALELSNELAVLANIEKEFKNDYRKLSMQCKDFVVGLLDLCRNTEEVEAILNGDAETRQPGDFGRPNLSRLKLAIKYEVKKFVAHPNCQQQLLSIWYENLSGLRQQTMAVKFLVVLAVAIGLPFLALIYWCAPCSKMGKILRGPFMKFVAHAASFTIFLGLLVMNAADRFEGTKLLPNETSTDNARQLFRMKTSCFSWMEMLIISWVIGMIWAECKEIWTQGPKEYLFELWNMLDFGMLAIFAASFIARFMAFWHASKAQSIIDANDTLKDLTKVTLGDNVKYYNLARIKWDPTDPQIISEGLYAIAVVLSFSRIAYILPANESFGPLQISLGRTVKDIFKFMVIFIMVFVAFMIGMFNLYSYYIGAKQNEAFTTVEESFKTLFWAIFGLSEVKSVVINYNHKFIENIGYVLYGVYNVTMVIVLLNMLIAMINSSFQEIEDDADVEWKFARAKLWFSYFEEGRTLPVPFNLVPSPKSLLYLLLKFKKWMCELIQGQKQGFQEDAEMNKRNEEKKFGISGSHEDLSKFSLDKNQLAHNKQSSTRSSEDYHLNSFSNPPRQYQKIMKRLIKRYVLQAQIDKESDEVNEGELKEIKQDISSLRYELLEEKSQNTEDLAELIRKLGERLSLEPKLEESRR
TRPC6 inhibitor: inhibitors of mouse TRPC6 channel; HEK293-TRPC6, membrane potential dye, ACh-evoked depolarization; stronger effect = lower value; B-score at 10 µM; hit rate 1.1% among 310,000;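 active means B-score under library mean minus 3 SD, initial fluorescence not abnormally high, positive integrated signal ratio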;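 further: B-score derived from integrated fluorescence ratio over the kinetic read; more negative B-score means stronger inhibition of depolarization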
TRPC4 PAM: allosteric potentiators of mouse TRPC4 channel; B-score at 10 µM; Q9QUQ5; HEK293 TRPC4beta/mu-opioid, DAMGO EC20, Fluo-4 Ca2+ flux; stronger effect = higher value; hit rate 0.42% among 310,000;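 active means B-score of calcium response area above 5 SD of library B-scores, with initial fluorescence ratio within 5 SD of library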;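 further: B-score of integrated fluorescence ratio over time as area under calcium response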
TRPC4 spec 2: second selectivity test of TRPC6 inhibitors: effect on mouse TRPC4; AID 2776; shares compounds with TRPC6 inhibitor; HEK293 TRPC4/MOR, membrane potential dye fluorescence; channel activated by saturating DAMGO dose; inhibition, % at 10 µM; hit rate 42% among 920;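 active means compounds whose fluorescence signal differed from control wells by over 3 SD, either direction, in both duplicate plates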
TRPC4 spec: selectivity of TRPC6 inhibitors: effect on mouse TRPC4; shares compounds with TRPC6 inhibitor; HEK293 TRPC4/mu-opioid, membrane potential fluorescence; activity change, negative = inhibition, % at 10 µM; hit rate 61% among 920; AID 2777;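 active means rise or fall in signal beyond 3 SD of buffer-only wells in both replicate plates, either sign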;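 further: integrated kinetic ratio of fluorescence range over baseline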
HEK293 MPD ctr 2-1: second check of TRPC6 inhibitor effects in parental HEK293 cells. shares compounds with TRPC6 inhibitor. parental HEK293 membrane potential dye fluorescence; maximal acetylcholine challenge after compound addition. signal change vs control, % at 10 µM. hit rate 31% among 920;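 active means membrane potential signal moving either way by over 3 SD of the maximum-effect control, in both duplicate plates, meaning non-specific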
HEK293 MPD ctr-1: checks TRPC6 inhibitor effects in parental HEK293 cells | shares compounds with TRPC6 inhibitor | parental HEK293 membrane potential dye fluorescence | membrane potential signal change, % at 10 µM | hit rate 60% among 920;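 active means membrane potential signal shifting up or down by more than 3 SD of buffer-only wells, on both duplicate plates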
HEK293 MPD ctr-2: counter-screen for TRPC6 modulators: effect in parental HEK293 cells | shares compounds with TRPC6 inhibitor | AID 488924 | membrane potential signal change, % at 10 µM | membrane potential dye fluorescence | hit rate 51% among 2,400;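 active means membrane potential signal moves up or down beyond 5 SD from buffer-only wells, on both duplicate plates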
HEK293 MPD ctr 2-2: second check of TRPC6 modulator effects in parental HEK293 cells | inhibition, % at 10 µM | hit rate 14% among 2,400 | shares compounds with TRPC6 inhibitor | AID 488926 | membrane potential dye fluorescence; after compound, maximal acetylcholine stimulation;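 active means membrane potential signal drops by more than 5 SD from the mean control signal, in both duplicate plates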;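 further: plate controls were acetylcholine ECmax control wells for no effect and buffer only wells for full effect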
TRPC4 ctr mod: selectivity of TRPC6 modulators against mouse TRPC4; HEK293 TRPC4/mu-opioid, membrane potential fluorescence; percent change from control (negative = decrease, positive = increase), % at 10 µM; shares compounds with TRPC6 inhibitor; hit rate 69% among 2,400;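 active means membrane potential signal moved up or down beyond 5 SD of buffer control wells, in both duplicate plates, actives on both sides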;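 further: plate controls were assay buffer wells for no effect and DAMGO maximal-effect wells for full effect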
TRPC4/MOR inh 2: second selectivity test of TRPC6 modulators against mouse TRPC4 | shares compounds with TRPC6 inhibitor | HEK293 TRPC4/mu-opioid, membrane potential dye fluorescence; stimulated with maximal-effect DAMGO | inhibition, % at 10 µM | hit rate 55% among 2,400 | AID 488928;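 active means drop in membrane potential signal beyond 5 SD of the control wells in both duplicate plates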;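 further: TRPC4 counter screen for TRPC6 hits run under conditions tuned for TRPC6 not TRPC4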
TRPC6 block conf: mouse TRPC6 inhibitor confirmation | AID 488960 | shares compounds with TRPC6 inhibitor | HEK293-TRPC6, membrane potential dye, ACh-evoked depolarization | hit rate 43% among 3,300 | inhibition, % at 10 µM;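 active means fluorescence ratio falls more than 5 SD below the full-stimulation control mean, in both duplicate runs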;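 further: integrated fluorescence ratio of peak minus minimum over baseline after agonist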
TRPC6 act confirm: confirmation of mouse TRPC6 activators. shares compounds with TRPC6 inhibitor. HEK293-TRPC6 membrane potential dye fluorescence, FDSS. activation, % at 10 µM. hit rate 11% among 2,800. AID 488961;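 active means ratio signal rise beyond 5 SD above unstimulated control wells' mean, seen in both duplicate runs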;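 further: plate controls were buffer EC0 wells for no effect and acetylcholine ECmax response for full effect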
An asterisk follows results filed as active; i = inactive; · = no result given.

SMILES	TRPC4 agonist	TRPC4 inh	TRPC6 act	TRPC6 inhibitor	TRPC4 PAM	HEK293 MPD ctr-2	HEK293 MPD ctr 2-2	TRPC4 ctr mod	TRPC4/MOR inh 2	TRPC6 block conf	TRPC6 act confirm	others
CCOC(=O)/C(=N\Nc1ccc(C(C)=O)cc1)c1csc(Nc2ccccc2)n1	i	i	i	i	i	·	·	·	·	·	·
CCn1c2ccccc2c2cc(/C=N/NC(=O)c3ccc(O)cc3)ccc21	i	i	i	i	i	·	·	·	·	·	·
C=CCOc1ccc(C(=O)Nc2ncn[nH]2)cc1	i	i	i	i	i	·	·	·	·	·	·
CCN1CCN(CCCNC(=O)CCC(=O)N2CCOc3ccc(Cl)cc32)CC1	i	i	i	i	i	·	·	·	·	·	·
Cc1c(C)n(CCc2ccccc2)c2ncnc(NCCCN(C)C)c12	i	i	i	-6.3*	i	-70%*	i	-22%*	58%*	58%*	i
CCOc1ccccc1C(=O)NCC(=O)OCCOc1cccc(Cl)c1	i	i	i	i	i	·	·	·	·	·	·
CCOC(=O)c1c(C)n(C)c2ccc(O)c(CN(C)C)c12	i	i	i	-8.7*	i	-242%*	i	-41%*	59%*	62%*	i
COc1ccc(CCn2c(=N)c(C(=O)NC3CCCC3)cc3c(=O)n4ccccc4nc32)cc1OC	i	i	i	-5.2*	i	-154%*	i	-33%*	52%*	42%*	i
COCCn1c(N)c(C(=S)NC(=O)c2cccs2)c(=O)[nH]c1=O	i	i	i	i	i	·	·	·	·	·	·
NS(=O)(=O)c1cccc(-n2cnnn2)c1	i	i	i	i	i	·	·	·	·	·	·
Cc1c(C)n(C)c2ccc(C(=O)N3CCN(c4ccccc4)CC3)cc12	i	i	i	-7.2*	i	i	i	i	i	40%*	i
COc1ccc(S(=O)(=O)N2CC(C)OC(C)C2)cc1C(=O)N1CCCCC1 (stereo not drawn)	i	i	i	i	i	·	·	·	·	·	·
CCCn1c(=N)n(CC(=O)c2ccc(Cl)cc2)c2ccccc21	i	i	i	-7.3*	i	·	·	·	·	i	i	TRPC4 spec 2=26%*;TRPC4 spec=35%*;HEK293 MPD ctr 2-1=258%*;HEK293 MPD ctr-1=3.4%*
Fc1ccccc1CNCCC(Cc1ccccc1)c1ccc2c(c1)OCO2 (stereo not drawn)	70*	-8*	i	-6.3*	i	119%*	i	48%*	69%*	i	·
CCCCN(C)C(=O)CSc1nc(NCc2ccc(OC)cc2)c2ccccc2n1	i	i	i	-9.7*	i	·	·	·	·	i	i	TRPC4 spec 2=68%*;TRPC4 spec=4.6%*;HEK293 MPD ctr 2-1=i;HEK293 MPD ctr-1=6.4%*
